The results in this text go back to ChEMBL document CHEMBL4261610, “Structure-activity relationships of pyrazole-4-carbodithioates as antibacterials against methicillin-resistant Staphylococcus aureus” (Bioorg Med Chem Lett, 2018).

≈ marks a conversion by molar mass, not a printed value. Calls of active or inactive are those of the source. The calls are words filed in the database; no cut-off is given here.

Data set [1] can be described thus: Selectivity index, ratio of IC50 for human HKC8 cells to MIC for methicillin-resistant Staphylococcus aureus MW2. The format is toxicity. The conditions noted are these: read-out: Selectivity Index. In short, it runs like this:
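Ratio of the cytotoxic IC50 in human HKC-8 kidney cells to the MIC against MRSA MW2. Both values are in μg/mL and were measured in this work.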

Data set [2] is described as follows: Cytotoxicity against human HKC8 cells after 24 hrs by WST1 assay. The format is cell-based. The note with it: HKC8, 24 h. In outline: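 Human HKC-8 cells were exposed to compound, and cytotoxicity was reported as IC₅₀ in μg/mL.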
In data set [3] the test system is Staphylococcus aureus. The experiment in a line: Antibacterial activity against methicillin-resistant Staphylococcus aureus MW2 after 24 hrs by two-fold broth microdilution method. The format is functional. The conditions noted are these: MW2, 24 h. In outline: (§1)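 Read-out is the minimum inhibitory concentration against MRSA strain MW2, expressed in μg/mL.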
In general terms: Dilution methods test growth across graded concentrations, often in twofold steps.

The nature of data set [4]: Inhibition of RNA transcription in cell-free system. The format is functional.
In data set [5] the test system is dsDNA. The experiment in a line: Binding affinity to D2 double stranded DNA (unknown origin) at DNA to compound ratio of 1:2.5 to 1:10 after 20 mins by ESI-MS analysis. The format is nucleic-acid assay.
The subject of data set [6] is Staphylococcus aureus. The experiment in a line: Antibacterial activity against methicillin-resistant Staphylococcus aureus MW2. The format is functional. In short, it runs like this: as §1
Data set [7] in a line: Inhibition of DNA replication in cell-free system at >160 uM using 5'-flap-primed M13 ssDNA template/dNTP pretreated for 5 mins followed by DNA addition and measured after 20 mins by helicase-independent polymerase3 primer extension-strand displacement rolling circle assay. The format is functional. In outline:
(§2)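 The cell-free bacterial replication system holds all enzymes, ancillary proteins, nucleotide precursors and DNA template needed to duplicate circular bacterial DNA. Covalent reaction with any component would read out as loss of replication.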

For data set [8], the system named is Quadruplex DNA. In words: Binding affinity to ER03 quadruplex DNA (unknown origin) at DNA to compound ratio of 1:2.5 to 1:10 after 20 mins by ESI-MS analysis. The format is nucleic-acid assay.
Data set [9] concerns dsDNA. The experiment in a line: Binding affinity to Dst double stranded DNA (unknown origin) at DNA to compound ratio of 1:2.5 to 1:10 after 20 mins by ESI-MS analysis. The format is nucleic-acid assay.
Data set [10] in a line: Binding affinity to RNA oligonucleotide (unknown origin). In short, it runs like this: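 RNA oligonucleotides were incubated with compound, and adduct formation was examined by ESI mass spectrometry.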
Data set [11] is described as follows: Inhibition of DNA replication in cell-free system at <640 uM using 5'-flap-dsDNA template/dNTP after 20 mins by helicase-dependent leading strand rolling circle replication assay. The format is functional. In outline: as §2
The test system of data set [12] is Quadruplex DNA. In words: Binding affinity to G5 quadruplex DNA (unknown origin) at DNA to compound ratio of 1:2.5 to 1:10 after 20 mins by ESI-MS analysis. The format is nucleic-acid assay.
Another data set concerns DNA. In words: Binding affinity to ER04 single stranded DNA (unknown origin) at DNA to compound ratio of 1:2.5 to 1:10 after 20 mins by ESI-MS analysis. The format is nucleic-acid assay.
Data set [13] concerns dsDNA. The experiment in a line: Binding affinity to Rt1 double stranded DNA (unknown origin) at DNA to compound ratio of 1:2.5 to 1:10 after 20 mins by ESI-MS analysis. The format is nucleic-acid assay.

Consider `CCSC(=S)c1c(C)nn(-c2ccccc2)c1O`, for which the selectivity ratio in [1] worked out at 1. Moreover, the IC50 (as a rule, the midpoint of a concentration-inhibition curve) in [2] is 8 µg/mL (≈ 28.7 µM). The MIC – broadly, the lowest concentration that inhibits growth of the organism – against Staphylococcus aureus [3] was 8 µg/mL (≈ 28.7 µM).

In the data set on Staphylococcus aureus [3], `Cc1nn(-c2ccccc2)c(O)c1C(=S)Sc1cccnc1` yielded a minimal inhibitory concentration (MIC) of 16 to 32 µg/mL (≈ 48.9 to 97.7 µM).

In the case of `CSC(=S)c1c(C)nn(-c2ccccc2)c1O`, the selectivity ratio in [1] came out at 1. In addition, half-maximal inhibition in [2] (IC50) required 16 µg/mL (≈ 60.5 µM). For the same molecule, it took 16 µg/mL (≈ 60.5 µM) to inhibit growth with Staphylococcus aureus [3] (MIC).

On to `CCCSC(=S)c1c(C)nn(-c2ccccc2)c1O`, for which the inhibition result in data set [4] and in [11] was “inactive” throughout. For the same molecule, the outcome (in the data set with dsDNA [5]; in the data set on Quadruplex DNA [8]; with dsDNA [9]; in [10]; with Quadruplex DNA [12]; in the data set with DNA) was inactive. The outcome in the data set on dsDNA [13] was inactive. Also, in [1], the selectivity ratio came out at 1. Besides, it took 4 µg/mL (≈ 13.7 µM) to reach half-maximal inhibition in [2] (IC50). Also, the minimal inhibitory concentration (MIC) with Staphylococcus aureus [3] and with Staphylococcus aureus [6] was 4 µg/mL (≈ 13.7 µM) throughout. In addition, the inhibition entry in data set [7] is “Active”.

The molecule `CCCSC(=S)c1c(C)nn(-c2ccc(F)cc2)c1O` gave an MIC against Staphylococcus aureus [3] of 2 to 4 µg/mL (≈ 6.44 to 12.9 µM).

`CCCSC(=S)c1c(C)nn(-c2ccc(Cl)cc2)c1O` returned an MIC against Staphylococcus aureus [3] of 2 to 4 µg/mL (≈ 6.12 to 12.2 µM).

With `CCCSC(=S)c1c(-c2ccc(Cl)cc2)nn(-c2ccccc2)c1O`, in data set [1], the selectivity ratio was 4 to 8. Besides, it took 4 µg/mL (≈ 10.3 µM) to reach half-maximal inhibition in data set [2] (IC50). The same molecule showed a minimum inhibitory concentration (MIC) with Staphylococcus aureus [3] of 0.5 to 1 µg/mL (≈ 1.29 to 2.57 µM).

On to `CCCSC(=S)c1c(C)nn(-c2ccc(OC)cc2)c1O`, for which, in the data set with Staphylococcus aureus [3], the MIC came to 8 µg/mL (≈ 24.8 µM).

On to `CSC(SC)=C1C(=O)N(c2ccccc2)N=C1C`, for which the MIC against Staphylococcus aureus [3] was > 64 µg/mL.

Take `CCCSC(=S)c1c(-c2ccc([N+](=O)[O-])cc2)nn(-c2ccccc2)c1O`: the selectivity ratio in [1] was 0.5. For the same molecule, the IC50 in data set [2] came to 0.5 µg/mL (≈ 1.25 µM). Further, 1 µg/mL (≈ 2.5 µM) was the least that counted as inhibitory against Staphylococcus aureus [3] (MIC).

`CCCSC(=S)c1c(-c2ccc(OC)cc2)nn(-c2ccccc2)c1O`: the selectivity ratio in data set [1] came to 4. The molecule also registered an IC50 in data set [2] of 8 µg/mL (≈ 20.8 µM). The same molecule showed a minimal inhibitory concentration (MIC) against Staphylococcus aureus [3] of 2 µg/mL (≈ 5.2 µM).

For the molecule `CCCNC(=O)c1c(C)nn(-c2ccccc2)c1O`, the minimum inhibitory concentration (MIC) with Staphylococcus aureus [3] is > 64 µg/mL.

`CCCSC(=S)c1c(C)nn(-c2ccc(C)cc2)c1O` gave a minimal inhibitory concentration (MIC) with Staphylococcus aureus [3] of 4 µg/mL (≈ 13.1 µM).

Take `CCCSC(=S)c1c(-c2ccccc2)nn(-c2ccccc2)c1O`: in [1], the selectivity ratio amounted to 16. In [2], this molecule had an IC50 of 32 µg/mL (≈ 90.3 µM). In the data set with Staphylococcus aureus [3], the MIC was determined as 2 µg/mL (≈ 5.64 µM).

On to `CCCSC(=S)c1c(-c2ccc(Br)cc2)nn(-c2ccccc2)c1O`, for which the MIC against Staphylococcus aureus [3] was 0.5 µg/mL (≈ 1.15 µM).

For `CCCSC(=S)c1c(-c2ccc(C#N)cc2)nn(-c2ccccc2)c1O`, it took 2 µg/mL (≈ 5.27 µM) to inhibit growth against Staphylococcus aureus [3] (MIC).

In the case of `CCCSC(=S)c1c(-c2ccc(C)cc2)nn(-c2ccccc2)c1O`, the selectivity ratio in data set [1] lay in the range of 4 to 8. In data set [2], this molecule gave an IC50 of 8 µg/mL (≈ 21.7 µM). In the data set with Staphylococcus aureus [3], this molecule yielded a minimal inhibitory concentration (MIC) of 1 to 2 µg/mL (≈ 2.71 to 5.43 µM).

As for `Cc1nn(-c2ccccc2)c(O)c1C(=S)SCc1ccccc1`, the selectivity ratio in data set [1] is 8 to 16. This molecule also yielded a 50% inhibitory concentration (IC50) in data set [2] of 32 µg/mL (≈ 94 µM). The molecule further displayed a minimum inhibitory concentration (MIC) in the data set on Staphylococcus aureus [3] of 2 to 4 µg/mL (≈ 5.87 to 11.7 µM).

Turning to `CCCCSC(=S)c1c(C)nn(-c2ccccc2)c1O`, in [1], the selectivity ratio was 1 to 2. Inhibition in data set [2] was half-maximal at 4 µg/mL (≈ 13.1 µM) (IC50). The minimum inhibitory concentration (MIC) in the data set on Staphylococcus aureus [3] lay in the range of 2 to 4 µg/mL (≈ 6.53 to 13.1 µM).

With `CCCSC(=S)c1c(C)nn(-c2ccc(C#N)cc2)c1O`, it took 2 µg/mL (≈ 6.3 µM) to inhibit growth with Staphylococcus aureus [3] (MIC).

In the case of `CCCNC(=S)c1c(C)nn(-c2ccccc2)c1O`, the MIC in the data set on Staphylococcus aureus [3] was > 64 µg/mL.

Regarding `CCCOC(=O)c1c(C)nn(-c2ccccc2)c1O`, the MIC against Staphylococcus aureus [3] was > 64 µg/mL.

For `CCCSC(=S)c1c(C)nn(-c2ccc([N+](=O)[O-])cc2)c1O`, in data set [1], the selectivity ratio is 1. Further, the half-inhibitory concentration (IC50) in [2] was in the range of 0.5 to 1 µg/mL (≈ 1.48 to 2.96 µM). This molecule also came in with an MIC against Staphylococcus aureus [3] of 0.5 to 1 µg/mL (≈ 1.48 to 2.96 µM).

Take `CCCSC(=S)c1c(-c2ccc(F)cc2)nn(-c2ccccc2)c1O`: in data set [1], the selectivity ratio worked out at 4. Moreover, in data set [2], the IC50 was 4 µg/mL (≈ 10.7 µM). The molecule also returned an MIC in the data set on Staphylococcus aureus [3] of 1 µg/mL (≈ 2.68 µM).

As for `C=CCSC(=S)c1c(C)nn(-c2ccccc2)c1O`, the selectivity ratio in data set [1] lay within 2 to 4. In data set [2], this molecule showed an IC50 of 16 to 32 µg/mL (≈ 55.1 to 110 µM). The molecule further registered a minimal inhibitory concentration (MIC) in the data set on Staphylococcus aureus [3] of 4 to 8 µg/mL (≈ 13.8 to 27.5 µM).

In the data set with Staphylococcus aureus [3], `CCCSC(=S)c1c(C)nn(-c2ccc(Br)cc2)c1O` gave an MIC of 1 to 2 µg/mL (≈ 2.69 to 5.39 µM).

Consider `CCCSC(=S)c1c(-c2ccc(C(F)(F)F)cc2)nn(-c2ccccc2)c1O`, for which the MIC against Staphylococcus aureus [3] was in the range of 32 to 64 µg/mL (≈ 75.7 to 151 µM).
